# Results taken from article PMC4718766 (Nature chemical biology, 2015).
# Key:
# NCI-H1563 cells = assay: Compound sensitivity testing; format: cell-based; conditions: Homo sapiens, NCI-H1563, 48 h
# Procedure, shortened: (§1)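 Cells per 384-well: A549 1000 (RPMI), HeLa 1000 (DMEM), MCF-7 500 (DMEM), PC3 4000 (F12-K), NCI-H2122 1000 (RPMI), NCI-H1563 1500 (RPMI); all with 10% FBS. Test compound added 24 h after plating, 48 h exposure. Readout: 25% CellTiter-Glo in PBS, 10 min, luminescence, normalized to DMSO. Dose curves: mean of 8 replicates ± s.d.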
# NCI-H2122 cells = assay: Compound sensitivity testing; format: cell-based; conditions: Homo sapiens, NCI-H2122, 48 h
# Procedure, shortened: as §1
# [1] = test system: PDE3A complex with V5-tagged SIRT7 and SLFN12; assay: PDE3A immunoprecipitation and V5 immunoblot; format: cell-based, human; conditions: HeLa, 10 µM, 4 hours, co-immunoprecipitation
# Procedure, shortened: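 HeLa cells transfected with V5-tagged SIRT7, SLFN12 or GFP constructs. At 72 h, treated 4 h with 10 µM test compound or trequinsin. Lysis in ModRipa (1% NP-40, 50 mM Tris-HCl pH 7.8, 150 mM NaCl, 0.1% deoxycholate, 1 mM EDTA). 2 mg lysate with 1 µg anti-PDE3A overnight at 4 °C, then Protein A/G beads 1 h. LDS elution; immunoblots for V5 (1:5000) and PDE3A (1:1000).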
# A549 cells = assay: Cell viability; format: cell-based; conditions: Homo sapiens, A549, 48 h
# Procedure, shortened: as §1
# HeLa cells [2] = assay: Compound sensitivity testing; format: cell-based, human; conditions: for activity compared with (R)-DNMDP: cell viability, (R)-des-nitro analogues
# Procedure, shortened: as §1
# HeLa cells [3] = assay: Caspase activity; format: cell-based, human; conditions: 48 hours (caspase), 36 hours (PARP)
# Procedure, shortened: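 HeLa cells (1000/well, 384-well) in growth medium with 10% FBS; test compound added 24 h after plating. Caspase: 48 h exposure, Caspase-Glo added, luminescence read. PARP: 36 h exposure to test compound or staurosporine; NP-40 lysis; immunoblot for PARP (1:1000) and actin (1:20,000), infrared imaging.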
# MCF7 cells = assay: Compound sensitivity testing; format: cell-based; conditions: Homo sapiens, MCF7, 48 h
# Procedure, shortened: as §1
# 234 kinases = assay: Millipore KinaseProfiler panel; format: biochemical, human; conditions: 10 µM DNMDP
# [4] = test system: 766 genomically characterized cancer cell lines; assay: Large-scale cell-line viability measurements; format: cell-based, human; conditions: of 766 cancer cell lines, 72 hours, 66.4 µM to 2 nM
# Procedure, shortened: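 500 cells/well in 1536-well plates, each line in its preferred medium; overnight incubation. Test compound acoustically dispensed at 16 concentrations, 66.4 µM–2 nM, 2-fold steps, in duplicate. After 72 h, ATP measured by CellTiter-Glo, normalized to media-only and DMSO wells. Curves fit to 2- or 3-parameter sigmoids. Sensitivity metric: AUC of optimal 8-point curve by numeric integration.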
# PC3 cells = assay: Compound sensitivity testing; format: cell-based; conditions: Homo sapiens, PC-3, 48 h
# Procedure, shortened: as §1
# NCI-H1734 cells = assay: Cell viability; format: cell-based, human; conditions: NCI-H1734 versus A549, 48 hours
# HeLa cells [5] = assay: Rescue of DNMDP induced cytotoxicity; format: cell-based, human; conditions: 48 hours; for rescue of DNMDP cytotoxicity: DNMDP in combination, dose response; for rank in bioactives screen for rescue of cell death induced by DNMDP: 20 µM compound with 30 nM DNMDP, 1600 compounds; for competition with DNMDP (rescue): up to 10 µM
# Procedure, shortened: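 HeLa cells (1000/well, 384-well) in DMEM with 10% FBS and 1% Pen/Strep. 24 h after plating, 1600 bioactives added at 20 µM together with cytotoxic agent at 30 nM final; 48 h incubation. Follow-up combinations used indicated PDE3/pan-PDE inhibitor concentrations with single data points. CellTiter-Glo viability expressed as percentage of untreated DMSO control.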
# PDE3A = PDE3A (Homo sapiens, UniProt Q14432); assay: Linker-affinity purification with DNMDP-2L resin and PDE3A immunoblot; format: binding; conditions: HeLa cell lysate, 10 µM competitor
# PDE3A, sequence (Q14432 whole entry): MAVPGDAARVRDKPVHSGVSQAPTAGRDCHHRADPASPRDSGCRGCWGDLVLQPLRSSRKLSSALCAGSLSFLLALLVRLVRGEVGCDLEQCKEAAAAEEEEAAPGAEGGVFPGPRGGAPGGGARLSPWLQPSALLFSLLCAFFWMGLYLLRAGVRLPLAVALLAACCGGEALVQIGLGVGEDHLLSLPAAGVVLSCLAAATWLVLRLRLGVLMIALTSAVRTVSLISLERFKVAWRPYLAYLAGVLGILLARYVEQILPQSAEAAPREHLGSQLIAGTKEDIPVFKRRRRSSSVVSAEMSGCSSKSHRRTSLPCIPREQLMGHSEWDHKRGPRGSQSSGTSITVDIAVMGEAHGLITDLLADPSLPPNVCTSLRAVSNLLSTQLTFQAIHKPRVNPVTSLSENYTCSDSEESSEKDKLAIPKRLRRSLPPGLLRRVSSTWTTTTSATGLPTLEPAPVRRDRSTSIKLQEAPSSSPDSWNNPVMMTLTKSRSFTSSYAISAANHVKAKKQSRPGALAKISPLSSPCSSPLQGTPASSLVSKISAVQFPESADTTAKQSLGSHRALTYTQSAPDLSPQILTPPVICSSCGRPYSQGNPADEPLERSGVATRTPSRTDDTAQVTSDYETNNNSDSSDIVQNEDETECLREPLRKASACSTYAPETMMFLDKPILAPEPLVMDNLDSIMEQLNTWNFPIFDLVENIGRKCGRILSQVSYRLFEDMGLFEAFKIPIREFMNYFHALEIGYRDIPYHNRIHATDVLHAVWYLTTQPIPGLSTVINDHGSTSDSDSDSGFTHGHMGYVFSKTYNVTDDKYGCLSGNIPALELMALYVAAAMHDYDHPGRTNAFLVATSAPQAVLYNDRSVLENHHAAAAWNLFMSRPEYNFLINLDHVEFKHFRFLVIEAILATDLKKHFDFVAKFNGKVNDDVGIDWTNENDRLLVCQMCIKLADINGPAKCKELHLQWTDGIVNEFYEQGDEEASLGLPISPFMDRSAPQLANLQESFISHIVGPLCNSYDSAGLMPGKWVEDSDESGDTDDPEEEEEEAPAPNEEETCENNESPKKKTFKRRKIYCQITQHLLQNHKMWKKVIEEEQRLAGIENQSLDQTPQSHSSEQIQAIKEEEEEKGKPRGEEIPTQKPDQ
# Procedure, shortened: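 200 µg lysate incubated 4 h with resin-coupled linker analogue, competitor compounds added beforehand. Three washes in buffer with 10 µM compound. Bound protein resolved by SDS-PAGE; anti-PDE3A immunoblot (1:1000, overnight, 4 °C); infrared detection.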
# PDE3 = conditions: read-out: PDE3 IC50; cited from earlier work
structure (smiles),measurement,setting,value
"CCN(CC)c1ccc(C2=NNC(=O)CC2C)cc1[N+](=O)[O-] (stereo not shown) [DNMDP, 6-(4-(diethylamino)-3-nitrophenyl)-5-methyl-4,5-dihydropyridazin-3(2H)-one]",EC50,NCI-H1563 cells,10 to 100 nM
same,EC50,NCI-H2122 cells,10 to 100 nM
same,complex formation of V5-tagged SIRT7 and SLFN12 with PDE3A,[1],enhanced complex formation
same,EC50,A549 cells,> 1000 nM
same,EC70 concentration,"HeLa cells [2]; HeLa, 48 hours",30 nM
same,EC50,"HeLa cells [2]; Homo sapiens, HeLa, 48 h",10 to 100 nM
same,"induction of apoptosis (caspase activity, PARP cleavage)",HeLa cells [3],undergo apoptosis
same,EC50,MCF7 cells,> 1000 nM
same,kinase inhibition across 234 kinases,234 kinases,no kinase inhibition
same,number of cell lines sensitive with a robust Z-score lower than -4,[4],22 cell lines
same,EC50,PC3 cells,> 1000 nM
same,selective toxicity in dose-response retest,NCI-H1734 cells,specifically toxic to the NCI-H1734 cell line
CCN(CCOCCOCCNC(=O)OC(C)(C)C)c1ccc(C2=NNC(=O)C[C@H]2C)cc1 [DNMDP-2L],rescue of DNMDP cytotoxicity,HeLa cells [5],same DNMDP cytotoxicity rescue phenotype as non-cytotoxic PDE3 inhibitors
CCN(CC)c1ccc(C2=NNC(=O)C[C@H]2C)cc1 [DNMDP-2],activity compared with (R)-DNMDP,HeLa cells [2],tested similarly to (R)-DNMDP
CCN(CC)c1ccc(C2=NNC(=O)CC2C)cc1 (stereo not shown) [DNMDP-3],activity compared with (R)-DNMDP,HeLa cells [2],tested similarly to (R)-DNMDP
CN(C(=O)CCCOc1ccc2[nH]c(=O)ccc2c1)C1CCCCC1 [cilostamide],rescue of DNMDP cytotoxicity,HeLa cells [5],able to rescue DNMDP cytotoxicity in a dose-dependent manner
O=C1CCc2cc(OCCCCc3nnnn3C3CCCCC3)ccc2N1 [cilostazol],rank in bioactives screen for rescue of cell death induced by DNMDP,HeLa cells [5],three most potent compounds
OCCN(CCO)c1nc(N2CCCCC2)c2nc(N(CCO)CCO)nc(N3CCCCC3)c2n1 [dipyridamole],competition with DNMDP (rescue),HeLa cells [5],not effective competitors
CC(C)C(=O)c1c(C(C)C)nn2ccccc12 [idubilast],competition with DNMDP (rescue),HeLa cells [5],not effective competitors
C[C@@H]1CC(=O)NN=C1c1ccc(NN=C(C#N)C#N)cc1 [levosimendan],rank in bioactives screen for rescue of cell death induced by DNMDP,HeLa cells [5],three most potent compounds
same,rescue of DNMDP cytotoxicity,HeLa cells [5],able to rescue DNMDP cytotoxicity in a dose-dependent manner
Cc1[nH]c(=O)c(C#N)cc1-c1ccncc1 [milrinone],rank in bioactives screen for rescue of cell death induced by DNMDP,HeLa cells [5],three most potent compounds
same,rescue of DNMDP cytotoxicity,HeLa cells [5],able to rescue DNMDP cytotoxicity in a dose-dependent manner
CCCc1nn(C)c2c(=O)[nH]c(-c3cc(S(=O)(=O)N4CCN(C)CC4)ccc3OCC)nc12 [sildenafil],competition with DNMDP (rescue),HeLa cells [5],not effective competitors
COc1cc2c(cc1OC)-c1c/c(=N\c3c(C)cc(C)cc3C)n(C)c(=O)n1CC2 [trequinsin],effect on HeLa cell viability,"HeLa cells [2]; HeLa, up to 10 µM, 48 hours",did not affect HeLa cell viability in any detectable way
same,blocking of PDE3A binding to the tethered linker analogue,PDE3A,blocked
same,IC50,PDE3,0.25 nM
CCCc1nc(C)c2c(=O)[nH]c(-c3cc(S(=O)(=O)N4CCN(CC)CC4)ccc3OCC)nn12 [vardenafil],competition with DNMDP (rescue),HeLa cells [5],not effective competitors
